Test results taken from paper PMC8561236 (Cell Reports Medicine, 2021).

Columns and labels:
[1] = tested on: Ly6Chigh monocytes in EAU mice; test: Experimental autoimmune uveitis; parameters: species or system B10.RIII mice; conditions: mouse, in vivo, 200 mg/kg
[2] = tested on: CD172+ CD43− monocytes in anti-GBM rats; test: Anti-GBM induced glomerulonephritis, blood monocyte analysis; format: in vivo, Wistar Kyoto rats; conditions: oral, 4.56 μmol/kg on day 0 or 575 nmol/kg on days 0 and 3, day 6 whole blood
Outline: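 Male WKY rats on folate-deficient diet for 10 days, then IV anti-GBM serum (25 μL/100 g); diet continued. Dosing at 8 h (day 0) and day 3, ± 300-fold molar excess FA competitor; n = 3. Blood in 5 mM K2EDTA, analysed next day: RBC lysis of 100 μL blood, flow staining. CD172+CD43− monocytes expressed as percentage of total leukocytes.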

RAW264.7 cells = conditions: same experimental condition; cited from earlier work
FRβ = conditions: cited from earlier work
[3] = Pharmacokinetic study in dogs; format: in vivo, beagle dogs; conditions: dog
[4] = Pharmacokinetic study in rats; format: in vivo, Lewis rats; conditions: rat, EC2319 subcutaneous 500 nmol/kg; analyte = label

## CNC(=O)c1cc(Oc2ccc3nc(N[C@@H]4CCCC[C@H]4O)sc3c2)ccn1 [BLZ945]
[1]
  effect on classical (R1, Ly6Chigh CD43+) monocytes: reduced significantly to background levels

## CN(Cc1cnc2nc(N)nc(N)c2n1)c1ccc(C(=O)N[C@@H](CCC(=O)O)C(=O)O)cc1 [MTX, Methotrexate]
[2]
  effect on CD172+ CD43− monocytes: ineffective

## Nc1nc(=O)c2nc(CNc3ccc(C(=O)N[C@@H](CCC(=O)O)C(=O)O)cc3)cnc2[nH]1 [FA, Folic acid]
RAW264.7 cells
  biological effect of FA alone: did not show an immediate biological effect

## Nc1nc(N)c2nc(CNc3ccc(C(=O)N[C@@H](CCC(=O)O)C(=O)O)cc3)cnc2n1 [AMT, Aminopterin]
FRβ
  binding affinity toward FRβ: negligible
[3]
  difference in AUClast between EC2319-derived AMT and the AMT adduct: 3- to 7 fold
[3]; both dosing routes (intravenous 1 mg/kg, subcutaneous 2.43 mg/kg), analyte = label
  share of total AUClast: 1.37%–2.99%
[4]
  AUClast (% Total): 9.17%
